Laboratory results as given in ChEMBL document CHEMBL4308848, “Molecular Basis for the N-Terminal Bromodomain-and-Extra-Terminal-Family Selectivity of a Dual Kinase-Bromodomain Inhibitor” (J Med Chem, 2018).
Active and inactive are the calls of the source. The rule behind the calls is not given here.

How the values were obtained:
[1] = target: T1, Bromodomain-containing protein 4 (Homo sapiens, UniProt O60885); experiment: Inhibition of BRD4 C-terminal bromodomain 2 (unknown origin) expressed in Escherichia coli Bl21(DE3) by alpha-screen assay
[2] = target: T2, Bromodomain-containing protein 3 (Homo sapiens, UniProt Q15059); experiment: Inhibition of BRD3 N-terminal bromodomain 1 (unknown origin) expressed in Escherichia coli Bl21(DE3) by alpha-screen assay
T2 sequence (Q15059 whole entry): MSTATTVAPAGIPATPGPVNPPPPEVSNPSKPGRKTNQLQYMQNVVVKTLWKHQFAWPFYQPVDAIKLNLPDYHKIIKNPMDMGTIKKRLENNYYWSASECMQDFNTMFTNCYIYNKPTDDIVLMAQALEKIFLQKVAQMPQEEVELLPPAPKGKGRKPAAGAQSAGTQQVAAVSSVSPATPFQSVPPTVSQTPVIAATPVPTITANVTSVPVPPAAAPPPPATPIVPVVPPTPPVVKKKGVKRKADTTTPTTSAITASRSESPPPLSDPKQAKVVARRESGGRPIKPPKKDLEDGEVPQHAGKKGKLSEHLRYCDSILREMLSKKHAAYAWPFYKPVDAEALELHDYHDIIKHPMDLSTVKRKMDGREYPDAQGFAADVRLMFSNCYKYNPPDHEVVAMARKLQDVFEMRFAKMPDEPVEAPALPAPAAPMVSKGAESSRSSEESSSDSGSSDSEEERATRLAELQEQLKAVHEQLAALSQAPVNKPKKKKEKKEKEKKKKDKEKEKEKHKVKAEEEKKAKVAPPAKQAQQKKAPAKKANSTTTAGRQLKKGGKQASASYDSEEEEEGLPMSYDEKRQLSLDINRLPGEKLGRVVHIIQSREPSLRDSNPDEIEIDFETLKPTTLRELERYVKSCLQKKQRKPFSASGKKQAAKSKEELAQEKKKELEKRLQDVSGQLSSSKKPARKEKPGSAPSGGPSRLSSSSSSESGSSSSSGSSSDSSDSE

[3] = target: T2, Bromodomain-containing protein 3; experiment: Inhibition of BRD3 C-terminal bromodomain 2 (unknown origin) expressed in Escherichia coli Bl21(DE3) by alpha-screen assay
[4] = target: T3, Bromodomain-containing protein 2 (Homo sapiens, UniProt P25440); experiment: Inhibition of BRD2 N-terminal bromodomain 1 (unknown origin) expressed in Escherichia coli Bl21(DE3) by alpha-screen assay
T3 sequence (P25440 whole entry): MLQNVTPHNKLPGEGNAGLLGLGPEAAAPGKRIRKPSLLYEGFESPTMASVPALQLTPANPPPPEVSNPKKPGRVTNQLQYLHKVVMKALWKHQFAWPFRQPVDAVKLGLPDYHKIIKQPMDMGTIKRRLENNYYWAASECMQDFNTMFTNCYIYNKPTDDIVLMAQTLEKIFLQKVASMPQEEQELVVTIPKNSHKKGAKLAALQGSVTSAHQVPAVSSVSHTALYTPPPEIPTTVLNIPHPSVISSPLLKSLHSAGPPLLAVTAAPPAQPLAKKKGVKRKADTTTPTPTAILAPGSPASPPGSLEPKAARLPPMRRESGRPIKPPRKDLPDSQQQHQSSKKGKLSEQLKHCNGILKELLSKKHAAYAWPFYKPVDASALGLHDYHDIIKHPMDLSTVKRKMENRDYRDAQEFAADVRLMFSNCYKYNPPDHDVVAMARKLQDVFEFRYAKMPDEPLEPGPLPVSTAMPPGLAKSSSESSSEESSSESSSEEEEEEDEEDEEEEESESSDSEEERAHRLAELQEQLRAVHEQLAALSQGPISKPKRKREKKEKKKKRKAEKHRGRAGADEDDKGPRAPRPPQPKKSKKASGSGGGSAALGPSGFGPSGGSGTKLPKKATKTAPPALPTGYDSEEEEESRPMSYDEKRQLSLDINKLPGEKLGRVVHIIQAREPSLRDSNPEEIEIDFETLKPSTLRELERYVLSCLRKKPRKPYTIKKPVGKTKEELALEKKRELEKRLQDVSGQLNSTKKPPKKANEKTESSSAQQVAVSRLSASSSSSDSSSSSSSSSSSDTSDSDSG

[5] = target: T3, Bromodomain-containing protein 2; experiment: Inhibition of BRD2 C-terminal bromodomain 2 (unknown origin) expressed in Escherichia coli Bl21(DE3) by alpha-screen assay
[6] = target: T4, Bromodomain testis-specific protein (Homo sapiens, UniProt Q58F21); experiment: Inhibition of BRDT N-terminal bromodomain 1 (unknown origin) expressed in Escherichia coli Bl21(DE3) by alpha-screen assay
[7] = target: T1, Bromodomain-containing protein 4
[8] = target: T4, Bromodomain testis-specific protein
[9] = target: T4, Bromodomain testis-specific protein; remark: listed apart in the source
[10] = target: T1, Bromodomain-containing protein 4; experiment: Displacement of BI-BODIPY from BRD4 C-terminal bromodomain 2 (unknown origin) expressed in Escherichia coli Bl21(DE3) by fluorescence polarization assay
Method in brief: (§1)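 Fluorescence anisotropy in 50 mM HEPES, 100 mM NaCl, 4 mM CHAPS pH 7.4, with 15 nM BI-BODIPY tracer and bromodomain set at 80% tracer bound. […] Percent bound was determined where displacement was incomplete.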

[11] = target: T4, Bromodomain testis-specific protein; experiment: Displacement of BI-BODIPY from BRDT C-terminal bromodomain 2 (unknown origin) expressed in Escherichia coli Bl21(DE3) by fluorescence polarization assay; method in brief: as §1
[12] = target: T1, Bromodomain-containing protein 4; experiment: Binding affinity to BRD4 bromodomain 1 (unknown origin) expressed in Escherichia coli Bl21(DE3) by isothermal-titration calorimetry
[13] = target: T1, Bromodomain-containing protein 4; experiment: Inhibition of BRD4 bromodomain 1 in human MM1S cells assessed as reduction in c-myc levels at 0.1 to 30 uM by Western blot analysis; assay type: cell-based
Method in brief: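 MM.1S cells in RPMI-1640/10% FBS were seeded at 10^6 per well and exposed for 6 h to 0.1–30 μM compound. Lysates were run on 12.5% SDS-PAGE and blotted for c-Myc, with GAPDH as loading control. Detection by HRP secondary and ECL on X-ray film.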

[14] = system: A549; experiment: Cytotoxicity against human A549 cells assessed as reduction in cell viability at 0.5 to 50 uM after 8 hrs by Alamar blue assay; assay type: cell-based; settings: a549, 8 h
Method in brief: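 A549-NF-κB-luc cells in DMEM/10% FBS with hygromycin were dosed with serially diluted compound at 0.5% final DMSO. TNF-α (15 ng/mL final) was added 30 min after dosing, and viability was read by Alamar Blue in parallel with the 8 h luciferase read. Three biological × three technical replicates.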

[15] = target: Mitogen-activated protein kinase 14 (Homo sapiens) (UniProt Q16539); experiment: Inhibition of p38alpha in human MM1S cells assessed as reduction in MSK1 phosphorylation at T581 at 0.1 to 30 uM by Western blot analysis; assay type: cell-based
Mitogen-activated protein kinase 14 (Homo sapiens), sequence (Q16539 whole entry): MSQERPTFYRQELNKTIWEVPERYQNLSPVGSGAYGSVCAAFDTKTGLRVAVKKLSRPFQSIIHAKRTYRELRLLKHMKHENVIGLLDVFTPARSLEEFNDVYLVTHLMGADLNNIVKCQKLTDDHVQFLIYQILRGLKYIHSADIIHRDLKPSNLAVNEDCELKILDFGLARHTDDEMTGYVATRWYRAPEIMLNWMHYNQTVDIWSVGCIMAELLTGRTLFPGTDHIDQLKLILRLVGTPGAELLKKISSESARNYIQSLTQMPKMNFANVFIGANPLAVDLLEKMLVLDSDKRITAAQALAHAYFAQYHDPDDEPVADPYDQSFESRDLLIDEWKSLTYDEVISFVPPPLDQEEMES

[16] = target: T4, Bromodomain testis-specific protein; experiment: Binding affinity to human BRDT bromodomain 1 (unknown origin) expressed in Escherichia coli Bl21(DE3) at 12.5 to 100 uM by protein-observed fluorine NMR method
Method in brief: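 5-Fluorotryptophan-labeled bromodomain expressed in E. coli Bl21(DE3)+pRARE in defined medium with 5-fluoroindole, induced with 1 mM IPTG at 20 °C, Ni-purified. 19F NMR with 40−50 μM protein in 50 mM TRIS, 100 mM NaCl, 5% D2O pH 7.4, 0.05% DMSO, across varying ligand concentrations. Referenced to trifluoroacetate; 0.7 s relaxation delay, 90° flip.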

[17] = target: T4, Bromodomain testis-specific protein; experiment: Inhibition of human BRDT bromodomain 1 expressed in HEK293 cells at 10 uM relative to control; assay type: cell-based
[18] = target: SWI/SNF-related matrix-associated actin-dependent regulator of chromatin subfamily A member 2 (Homo sapiens) (UniProt P51531); experiment: Inhibition of human SMARCA2 (1377 to 1486 residues) (unknown origin) expressed in bacterial expression system at 10 uM relative to control
SWI/SNF-related matrix-associated actin-dependent regulator of chromatin subfamily A member 2 (Homo sapiens), sequence (P51531 whole entry, the tested form may be a part): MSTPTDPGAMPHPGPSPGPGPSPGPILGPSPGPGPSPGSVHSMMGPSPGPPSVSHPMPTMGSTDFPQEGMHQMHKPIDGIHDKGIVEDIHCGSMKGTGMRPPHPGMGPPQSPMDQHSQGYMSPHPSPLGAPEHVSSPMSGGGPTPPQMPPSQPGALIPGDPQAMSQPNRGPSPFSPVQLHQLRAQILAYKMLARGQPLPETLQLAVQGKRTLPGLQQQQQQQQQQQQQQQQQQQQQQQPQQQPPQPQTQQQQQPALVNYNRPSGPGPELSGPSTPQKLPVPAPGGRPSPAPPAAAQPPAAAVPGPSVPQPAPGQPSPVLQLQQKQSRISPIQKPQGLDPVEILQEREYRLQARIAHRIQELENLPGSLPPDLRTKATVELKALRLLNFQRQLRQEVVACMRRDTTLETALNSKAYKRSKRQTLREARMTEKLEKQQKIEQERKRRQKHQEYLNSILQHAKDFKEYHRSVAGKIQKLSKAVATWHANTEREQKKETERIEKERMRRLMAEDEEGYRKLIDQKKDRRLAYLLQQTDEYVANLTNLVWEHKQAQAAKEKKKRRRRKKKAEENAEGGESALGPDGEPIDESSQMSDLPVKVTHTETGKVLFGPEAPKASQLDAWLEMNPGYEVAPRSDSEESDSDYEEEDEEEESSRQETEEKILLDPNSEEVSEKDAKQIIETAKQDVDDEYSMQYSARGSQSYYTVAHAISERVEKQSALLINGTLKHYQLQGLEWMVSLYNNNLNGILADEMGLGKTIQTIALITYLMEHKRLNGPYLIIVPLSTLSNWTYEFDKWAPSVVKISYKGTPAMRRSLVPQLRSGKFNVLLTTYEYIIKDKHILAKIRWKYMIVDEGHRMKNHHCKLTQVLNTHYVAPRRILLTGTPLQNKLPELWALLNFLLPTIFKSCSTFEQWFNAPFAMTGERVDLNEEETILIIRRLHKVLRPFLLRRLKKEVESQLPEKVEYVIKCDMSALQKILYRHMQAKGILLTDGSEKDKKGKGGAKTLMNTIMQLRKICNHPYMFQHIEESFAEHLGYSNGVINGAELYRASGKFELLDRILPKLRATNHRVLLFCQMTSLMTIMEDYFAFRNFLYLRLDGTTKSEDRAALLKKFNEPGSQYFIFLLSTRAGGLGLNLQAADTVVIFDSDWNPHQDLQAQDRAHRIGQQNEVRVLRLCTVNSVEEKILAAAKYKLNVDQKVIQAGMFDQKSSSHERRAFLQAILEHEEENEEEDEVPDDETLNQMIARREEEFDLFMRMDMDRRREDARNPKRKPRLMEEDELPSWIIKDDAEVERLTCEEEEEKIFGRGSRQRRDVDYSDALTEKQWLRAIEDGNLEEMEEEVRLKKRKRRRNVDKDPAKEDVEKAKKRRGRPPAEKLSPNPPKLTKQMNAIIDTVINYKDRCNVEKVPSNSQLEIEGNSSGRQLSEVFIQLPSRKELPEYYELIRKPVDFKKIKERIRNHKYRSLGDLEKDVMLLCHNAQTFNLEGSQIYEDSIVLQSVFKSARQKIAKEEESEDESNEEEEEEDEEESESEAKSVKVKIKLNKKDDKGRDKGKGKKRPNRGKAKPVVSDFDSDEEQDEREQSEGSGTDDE

[19] = target: Histone acetyltransferase KAT2B (Homo sapiens) (UniProt Q92831); experiment: Inhibition of human PCAF (715 to 831 residues) expressed in bacterial expression system at 10 uM relative to control
[20] = target: Histone acetyltransferase p300 (Homo sapiens) (UniProt Q09472); experiment: Inhibition of human P300 (1040 to 1161 residues) expressed in bacterial expression system at 10 uM relative to control
[21] = target: SWI/SNF-related matrix-associated actin-dependent regulator of chromatin subfamily A member 4 (Homo sapiens) (UniProt P51532); experiment: Inhibition of human SMARCA4 expressed in HEK293 cells at 10 uM relative to control; assay type: cell-based
SWI/SNF-related matrix-associated actin-dependent regulator of chromatin subfamily A member 4 (Homo sapiens), sequence (P51532 whole entry): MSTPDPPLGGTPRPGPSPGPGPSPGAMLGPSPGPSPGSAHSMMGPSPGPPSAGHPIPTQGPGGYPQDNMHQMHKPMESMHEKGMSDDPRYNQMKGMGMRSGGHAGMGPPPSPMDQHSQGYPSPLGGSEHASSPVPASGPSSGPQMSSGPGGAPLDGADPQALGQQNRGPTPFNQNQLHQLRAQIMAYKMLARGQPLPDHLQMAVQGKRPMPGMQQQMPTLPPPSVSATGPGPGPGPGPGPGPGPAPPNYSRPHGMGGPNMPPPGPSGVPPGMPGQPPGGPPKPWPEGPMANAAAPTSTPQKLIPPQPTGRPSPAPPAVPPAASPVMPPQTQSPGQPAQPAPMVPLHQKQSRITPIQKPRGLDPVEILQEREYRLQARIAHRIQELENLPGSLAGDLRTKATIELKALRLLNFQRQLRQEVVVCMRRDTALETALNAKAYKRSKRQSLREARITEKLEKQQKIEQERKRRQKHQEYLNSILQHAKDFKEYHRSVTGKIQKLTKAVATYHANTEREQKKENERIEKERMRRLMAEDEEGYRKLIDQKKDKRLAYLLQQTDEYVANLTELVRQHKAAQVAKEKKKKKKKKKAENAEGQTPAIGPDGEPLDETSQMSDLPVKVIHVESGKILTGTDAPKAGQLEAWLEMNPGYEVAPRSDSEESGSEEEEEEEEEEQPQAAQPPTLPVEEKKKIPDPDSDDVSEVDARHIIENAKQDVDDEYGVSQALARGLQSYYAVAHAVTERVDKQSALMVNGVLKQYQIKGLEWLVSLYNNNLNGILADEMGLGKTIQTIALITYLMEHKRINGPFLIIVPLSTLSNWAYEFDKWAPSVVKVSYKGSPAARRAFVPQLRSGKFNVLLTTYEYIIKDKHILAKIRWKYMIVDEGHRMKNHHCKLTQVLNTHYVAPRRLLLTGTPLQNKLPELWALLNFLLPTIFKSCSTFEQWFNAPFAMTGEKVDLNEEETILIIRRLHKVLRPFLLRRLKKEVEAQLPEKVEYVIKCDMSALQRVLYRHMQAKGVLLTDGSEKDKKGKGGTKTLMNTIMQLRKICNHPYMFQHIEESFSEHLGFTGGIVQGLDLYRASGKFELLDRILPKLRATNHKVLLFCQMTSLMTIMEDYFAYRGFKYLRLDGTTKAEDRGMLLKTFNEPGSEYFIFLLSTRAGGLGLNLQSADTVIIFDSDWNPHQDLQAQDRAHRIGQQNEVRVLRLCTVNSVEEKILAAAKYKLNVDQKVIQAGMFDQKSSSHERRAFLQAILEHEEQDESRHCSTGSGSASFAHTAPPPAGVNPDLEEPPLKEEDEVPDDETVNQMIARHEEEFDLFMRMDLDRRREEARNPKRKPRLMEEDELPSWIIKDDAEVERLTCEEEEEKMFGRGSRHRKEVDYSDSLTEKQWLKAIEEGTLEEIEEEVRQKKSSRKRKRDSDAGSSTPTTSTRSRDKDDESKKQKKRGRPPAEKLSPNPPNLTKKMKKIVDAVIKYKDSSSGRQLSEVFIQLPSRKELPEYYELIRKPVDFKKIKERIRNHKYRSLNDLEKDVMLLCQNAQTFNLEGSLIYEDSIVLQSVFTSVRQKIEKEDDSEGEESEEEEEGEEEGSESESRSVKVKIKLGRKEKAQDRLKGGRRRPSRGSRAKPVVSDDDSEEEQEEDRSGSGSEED

[22] = target: T1, Bromodomain-containing protein 4; experiment: Inhibition of BRD4 N-terminal bromodomain 1 (unknown origin) expressed in Escherichia coli Bl21(DE3) by alpha-screen assay
[23] = target: T1, Bromodomain-containing protein 4; experiment: Inhibition of BRD4 bromodomain 1 in human A549 cells assessed as reduction in TNFalpha-induced NFkappaB transcription at 1 to 25 uM after 8 hrs by bright-glo luciferase reporter gene assay relative to control; assay type: cell-based
Method in brief: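 A549-NF-κB-luc cells (DMEM, 10% FBS, hygromycin) were dosed with serial compound dilutions at 0.5% final DMSO. TNF-α (15 ng/mL final) was added 30 min after dosing. Bright-Glo luciferase luminescence was read 8 h later. Activity is expressed as percent NF-κB activity, as means ± SEM of three biological experiments, each with three technical replicates.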

[24] = target: T2, Bromodomain-containing protein 3; experiment: Inhibition of human 6x-His-tagged BRD3 bromodomain 2 expressed in Escherichia coli
[25] = target: T3, Bromodomain-containing protein 2; experiment: Inhibition of human 6x-His-tagged BRD2 bromodomain 2 expressed in Escherichia coli
[26] = system: A549; experiment: Cytotoxicity against human A549 cells assessed as reduction in cell viability at 10 to 25 uM after 8 hrs by Alamar blue assay; assay type: cell-based; settings: a549, 8 h
Method in brief: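 Viability of A549-NF-κB-luc cells was measured by Alamar Blue colorimetric staining, run in parallel with the luciferase reporter. Cells were dosed with serial compound dilutions at 0.5% final DMSO, TNF-α (15 ng/mL) was added 30 min after dosing, and the read was at 8 h.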

[27] = target: Mitogen-activated protein kinase 14 (Homo sapiens) (UniProt Q16539); experiment: Inhibition of p38alpha in human MM1S cells assessed as reduction in MSK1 phosphorylation at T581 up to 10 uM by Western blot analysis; assay type: cell-based
[28] = target: T1, Bromodomain-containing protein 4; settings: A549, 10 uM
[29] = target: T1, Bromodomain-containing protein 4; settings: A549, 1 uM

Cc1cc(C)cc(Nc2nccc(-c3c(CO)nnn3C3CCNCC3)n2)c1
IC50 [1]: 102 µM | IC50 [2]: 200 µM | IC50 [3]: 310 µM | IC50 [4]: > 250 µM | IC50 [5]: 260 µM | IC50 [6]: 110 µM

Cc1ccc(Nc2nccc(-c3c(-c4ccc(F)cc4)ncn3C3CCNCC3)n2)cc1C
IC50 [7]: > 250 µM | IC50 [8]: 4.7 µM | IC50 [9]: > 250 µM | inhibition [10]: inactive | inhibition [11]: inactive | Kd [12]: 1.8 µM | inhibition [13]: Active | Activity [14]: Non-Toxic | inhibition [15]: Active

Cc1cc(C)cc(Nc2nccc(-c3c(-c4ccc(F)cc4)ncn3C3CCNCC3)n2)c1
IC50 [8]: 3.5 µM | IC50 [9]: > 250 µM | Activity [16]: Active | IC50 [2]: 11.2 µM | IC50 [3]: > 100 µM | IC50 [4]: 29 µM | IC50 [5]: 67 µM | IC50 [6]: 5.3 µM | inhibition [11]: inactive | inhibition [17]: 50% | inhibition [18]: 40 to 50% | inhibition [19]: 40 to 50% | inhibition [20]: 40 to 50% | inhibition [21]: 40 to 50% | Activity [14]: Non-Toxic

Cc1cc(C)cc(Nc2nccc(-c3c(-c4ccc(F)cc4)nnn3C3CCNCC3)n2)c1
IC50 [1]: 75 µM | IC50 [22]: 27 µM | IC50 [2]: 51 µM | IC50 [3]: 110 µM | IC50 [4]: 43 µM | IC50 [5]: 30 µM | IC50 [6]: 36 µM

CC[C@@H]1C(=O)N(C)c2cnc(Nc3ccc(C(=O)NC4CCN(C)CC4)cc3OC)nc2N1C1CCCC1
inhibition [11]: Active

C[S+]([O-])c1ccc(-c2nc(-c3ccc(F)cc3)c(-c3ccncc3)[nH]2)cc1 (configuration not stated)
inhibition [23]: inactive

CC(=O)NCCCCn1c2c(c3ccccc31)C(=O)NCC2
Kd [24]: > 75 µM | Kd [25]: > 75 µM

NC(=O)c1ccc(N(C(N)=O)c2c(F)cccc2F)nc1-c1ccc(F)cc1F [VX-702]
Activity [26]: Non-Toxic | inhibition [23]: inactive

Cc1sc2c(c1C)C(c1ccc(Cl)cc1)=N[C@@H](CC(=O)OC(C)(C)C)c1nnc(C)n1-2
inhibition [27]: inactive

C[S+]([O-])c1ccc(-c2nc(-c3ccncc3)c(-c3ccc(F)cc3)[nH]2)cc1 (configuration not stated) [SB-203580]
Activity [26]: Non-Toxic

COc1cc(OC)c2c(=O)[nH]c(-c3cc(C)c(OCCO)c(C)c3)nc2c1
inhibition [10]: Active | inhibition [28]: 25% | inhibition [29]: 40%

Cc1cc(C)cc(Nc2nccc(-c3c(C)nnn3C3CCNCC3)n2)c1
IC50 [1]: 0.56 µM | IC50 [22]: 1.3 µM | IC50 [2]: 0.77 µM | IC50 [3]: 2.4 µM | IC50 [4]: 1.8 µM | IC50 [5]: 12 µM | IC50 [6]: 1.6 µM

Fc1ccc(-c2ncn(C3CCNCC3)c2-c2ccnc(Oc3cc(F)cc(F)c3)n2)cc1
IC50 [8]: > 250 µM | IC50 [9]: > 250 µM
